High-throughput results (PubChem)
Hits are enriched below; roughly 3.1% of the tested compounds scored in any of these assays.
UBC13 polyUb: inhibitors of human UBC13 polyubiquitin chain formation; TR-FRET; hit rate 0.47% among 330,000; P61088; inhibition, % at 20 µM; in the data active = inhibition above about 45%, passing the limit was not always enough
Target sequence (P61088 whole entry, looked up): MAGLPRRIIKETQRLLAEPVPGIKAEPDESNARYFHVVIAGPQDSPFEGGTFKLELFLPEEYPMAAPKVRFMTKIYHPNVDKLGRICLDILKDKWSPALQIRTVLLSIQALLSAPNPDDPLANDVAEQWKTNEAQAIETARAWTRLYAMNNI
Apaf1 inhib: human Apaf-1 inhibition | O14727 | reconstituted apoptosome caspase-3 activity, DEVD-Rh110 fluorescence | inhibition, % at 20 µM | hit rate 0.71% among 330,000; active = inhibition of at least 40% at 20 µM;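 note: plate controls were DMSO wells for no effect and DEVD-CHO caspase inhibitor wells for full effect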
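System – cell-free apoptosome with Apaf-1, procaspase-3 and caspase-9 · Buffer or medium – pH 7.5 Hepes buffer with CHAPS, BSA, DTT · Also added – cytochrome c with DEVD-Rh110 · Times – 30 min compound preincubation, 50 min activation, room temperature · Technique – Rh110 fluorescence intensity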
MEKK3 PB1 HTS: MEKK3-MEK5 PB1 interaction, increase or decrease | Q99759 | bead-based flow cytometry, Alexa488-MEK5 binding to MEKK3; actives lie on both sides; 0 = blocked by unlabeled MEK5, 100 = vehicle | binding response (% of control), % at 10 µM | hit rate 1.4% among 290,000 | AID 1529;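 active = binding response more than 3 SD above or below the average of its plate-row segment, actives on both sides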;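 note: Alexa488 bead fluorescence after subtracting the streptavidin-only scavenger bead signal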
MEKK2wt PB1 HTS: raises or lowers MEK5 binding to wildtype human MEKK2 PB1 domain. AID 1531. hit rate 1.1% among 290,000. Q9Y2U5. binding response (% of control), % at 10 µM. bead flow cytometry, Alexa488-MEK5 binding to MEKK2 WT; actives lie on both sides; in the data active = binding response below about 67% or above about 130%
PREPL inh: human PREPL enzyme inhibition | recombinant PREPL, fluorescence polarization activity-based probe | inhibition, % at 5.96 µM | AID 2751 | Q4J6C6 | hit rate 0.68% among 320,000; in the data active = inhibition above about 43%;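 note: 0% = enzyme with DMSO and 100% = wells lacking enzyme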
MEKK2 mut-MEK5: signal of MEK5 binding to mutant human MEKK2 PB1 domain; bead flow cytometry, Alexa488-MEK5 binding to MEKK2 mutant; hit rate 0.35% among 290,000; AID 1530; percent response, % at 10 µM; in the data active = percent response above about 24%, passing the limit was not always enough
MEKK2wt confirm: raises or lowers MEK5 binding to wildtype human MEKK2, retest; shares compounds with MEKK3 PB1 HTS; bead flow cytometry, Alexa488-MEK5 binding to MEKK2 WT; actives lie on both sides; binding response (% of control), % at 10 µM; hit rate 2.4% among 5,900; in the data active = binding response below about 16% or above about 210%; inactive = in between
MEKK2mut-MEK5: signal of MEK5 binding to mutant human MEKK2, retest; hit rate 2% among 5,900; shares compounds with MEKK3 PB1 HTS; AID 1893; bead flow cytometry, Alexa488-MEK5 binding to MEKK2 mutant; percent response, % at 10 µM; in the data active = percent response mostly above about 71%, no sharp cut-off; inactive = mostly below about 38%;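 note: higher means compound restores mutant binding toward wildtype level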
MEKK3 confirm: MEKK3-MEK5 PB1 inhibition, single concentration confirmation; binding response (% of control), % at 10 µM; shares compounds with MEKK3 PB1 HTS; AID 1894; bead flow cytometry, Alexa488-MEK5 binding to MEKK3; stronger effect = lower value; hit rate 1.8% among 5,900;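 active = binding response below 72% of control, or above a set upper limit, though filed actives all read lower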;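 note: 100% = DMSO only wells and 0% = binding blocked by excess unlabeled MEK5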
* = called active by the depositor; / = no result shown; [ ] = remark or other dose.

SMILES	UBC13 polyUb	Apaf1 inhib	MEKK3 PB1 HTS	MEKK2wt PB1 HTS	PREPL inh	MEKK2 mut-MEK5	MEKK2wt confirm	MEKK2mut-MEK5	MEKK3 confirm
O=C(NCCCN1CCN(c2cccc(Cl)c2)CC1)c1ccc(N2CCCC2=O)cc1	12	4	98	111	-6	7	/	/	/
CCN1CCN(CCCNC(=O)c2cc3c(=O)oc4ccc(C)cc4c3s2)CC1	10	19	103	116	5	5	/	/	/
COc1ccc(CCNC(=O)CSc2ccc(-c3ccccc3)nn2)cc1	1	-8	131*	104	-10	0	99	-12	97
C[C@H]1COC(=O)[C@H](Cc2ccc(F)cc2)CC/C=C/C[C@@H](CC(=O)N[C@@H](CO)Cc2ccccc2)C(=O)N1	-1	11	/	/	41	/	/	/	/
C#CCOCCOCCOCCNc1nc(N2CCN(C(=O)[C@H]([C@@H](C)CC)n3cc([C@@H](N)CO)nn3)CC2)nc(N2CCN(C(=O)[C@H](Cc3cc4ccccc4[nH]3)n3cc([C@@H](N)Cc4ccc(O)cc4)nn3)CC2)n1	98*	57*	100	155*	49*	4	231*	114*	107
CCOc1ccc(C2=C/C(=C/c3cccnc3)C(=O)O2)cc1	-1	4	82*[inhibitor]	84	12	-2	37	-17	59*
Fc1ccc(CSc2nnc(-c3ccco3)o2)cc1	6	-1	1.0*[inhibitor]	85	7	-57	97	-8	95
O=C(CSc1ncnc2c1cnn2-c1cccc(Cl)c1)NCC1CCCO1 (centres undefined)	5	16	100	102	8	-1	/	/	/
O=c1ccc(Cl)nn1-c1ccccc1	0	4	/	/	10	/	/	/	/
CC1(OC(=O)CCc2ccccc2)C(=O)C=C2C=C(c3ccc(C#N)cc3)N(C3CC3)C=C2C1=O (centres undefined)	-63	31	125	140*	12	4	97	-1	101
COc1ccc(C(=O)CN2C(=O)NC3(CCCCC3)C2=O)cc1OC	-4	2	146*	125	-13	7	102	7	106
CC(=O)N(C)c1ccc(NC(=S)Nc2cccc3ccccc23)cc1	-32	21	97	92	21	13	/	/	/
CCOC(=O)c1cc(CC)sc1NC(=O)c1cc(OC)c(OC)c(OC)c1	42	25	119	141*	15	15	105	-7	100
O=[N+]([O-])c1cc(CN2CCCC2)ccc1Sc1ccc(Cl)cc1	18	4	109	149*	-10	34	122	15	105
O=C(COC(=O)C1=COCCO1)Nc1cc(Cl)c(Cl)cc1Cl	-10	11	/	/	16	/	/	/	/
CCOCCN1CCN(C2c3ccccc3CSc3ccccc32)CC1 (centres undefined)	1	-10	/	/	5	/	/	/	/
Cc1cc(N/N=C/c2ccc(F)cc2)nc(NCc2ccccc2)n1	11	3	100	130	0	9	/	/	/
CC1CCN(c2c(NCC3CCC(C(=O)NCc4ccccc4)CC3)c(=O)c2=O)CC1 (centres undefined)	6	7	110	100	2	-2	/	/	/
C(=C\c1ccco1)/C1=NN(c2ccccc2)C(c2ccco2)C1 (centres undefined)	3	20	129*	78	8	2	98	-3	102
CC(=O)Oc1ccc(/C(C)=N/N2CCN(Cc3ccc(C)cc3)CC2)cc1	1	-12	107	116	-3	13	/	/	/
CCOC(=O)/C(C#N)=C/c1cc2ccccc2nc1N1CCOCC1	4	-9	66*[inhibitor]	100	0	0	96	-9	98
